Calls of active or inactive are those of the source.
Tests used:
[1] = Toxicity in ip dosed BDF1 mouse; format: organism-based; settings: in vivo
In short: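 Acute toxicity in female BDF1 mice, reported as LD50 in mg/kg and mmol/kg.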

Ehrlich [2] = assay: Antitumor activity against mouse EAC allografted in BDF1 mouse assessed as cure from tumor at < LD50 administered as ip after 180 days; format: functional, organism-based
In short: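 Mice bearing Ehrlich ascites carcinoma were treated with ester. Cure was defined as survival to 180 days.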

Ehrlich [3] = assay: Antitumor activity against mouse EAC allografted in BDF1 mouse assessed as inhibition of tumor growth < LD50 administered as ip; format: functional
[4] = Toxicity in mouse L1210 cells allografted immunosuppressed BDF1 mouse assessed as mortality dosed intraperitoneally <LD50 after 60 days; format: organism-based; settings: in vivo, ip, read-out: Activity
L1210 = assay: Antitumor activity against mouse L1210 cells allografted in immune competent BDF1 mouse assessed as increase of host survival at < LD50 administered as ip after 60 days; format: functional

| Compound | LD50 [1] [µmol/kg] | also measured |
| --- | --- | --- |
| CC(=O)OCC(CF)OC(C)=O (stereo not given) | 220 | – |
| O=C(CCl)COC(=O)c1ccc([N+](=O)[O-])cc1 | 660 | Activity (Ehrlich [2]): Active |
| O=C(OCC(O)CF)c1ccccc1 (stereo not given) | 230 | – |
| COC(CF)(COC(=O)c1ccccc1)OC | 230 | – |
| OCC(O)CCl (stereo not given) | 1800 | – |
| CC(=O)OCC(=O)CF | 220 | – |
| C1CCC(NC2CCCCC2)CC1.O=P(O)(O)OCC(O)CCl | 2100 | – |
| CC(=O)COC(=O)c1ccccc1 | 7860 | – |
| O=C(CBr)COC(=O)c1ccccc1 | 120 | – |
| O=C(CO)CF | 220 | – |
| OCC(O)CBr (stereo not given) | 1370 | – |
| CC(=O)OCC(CCl)OC(C)=O (stereo not given) | 1740 | – |
| O=C(CF)COC(=O)c1ccccc1 | 180 | TGI (Ehrlich [3]): Active |
| O=C(CCl)COC(=O)c1ccccc1 | 330 | mortality at 1440 h [4]: 85%; Activity (Ehrlich [2]): Active; Survival (L1210): 85% |
| O=C(OCC(O)CBr)c1ccccc1 (stereo not given) | 1370 | – |
| O=C(OCC(O)CCl)c1ccccc1 (stereo not given) | 2100 | – |
| O=C(CCl)COC(=O)c1cc([N+](=O)[O-])cc([N+](=O)[O-])c1 | 880 | – |
| OCC(O)CF (stereo not given) | 210 | – |
| C1CCC(NC2CCCCC2)CC1.O=P(O)(O)OCC(O)CF | 300 | – |
| CC(=O)OCC(=O)CCl | 470 | – |
| COC(CO)(CF)OC | 200 | – |
| O=C(CF)COP(=O)(O)O | 150 | TGI (Ehrlich [3]): Active |
| O=C(CCl)COP(=O)(O)O | 360 | – |
| O=C(CF)COC(=O)c1ccc([N+](=O)[O-])cc1 | 370 | – |
